Assay [1] concerns the target T1, Histone deacetylase 7 (Homo sapiens) (UniProt Q8WUI4).
T1 sequence (whole entry): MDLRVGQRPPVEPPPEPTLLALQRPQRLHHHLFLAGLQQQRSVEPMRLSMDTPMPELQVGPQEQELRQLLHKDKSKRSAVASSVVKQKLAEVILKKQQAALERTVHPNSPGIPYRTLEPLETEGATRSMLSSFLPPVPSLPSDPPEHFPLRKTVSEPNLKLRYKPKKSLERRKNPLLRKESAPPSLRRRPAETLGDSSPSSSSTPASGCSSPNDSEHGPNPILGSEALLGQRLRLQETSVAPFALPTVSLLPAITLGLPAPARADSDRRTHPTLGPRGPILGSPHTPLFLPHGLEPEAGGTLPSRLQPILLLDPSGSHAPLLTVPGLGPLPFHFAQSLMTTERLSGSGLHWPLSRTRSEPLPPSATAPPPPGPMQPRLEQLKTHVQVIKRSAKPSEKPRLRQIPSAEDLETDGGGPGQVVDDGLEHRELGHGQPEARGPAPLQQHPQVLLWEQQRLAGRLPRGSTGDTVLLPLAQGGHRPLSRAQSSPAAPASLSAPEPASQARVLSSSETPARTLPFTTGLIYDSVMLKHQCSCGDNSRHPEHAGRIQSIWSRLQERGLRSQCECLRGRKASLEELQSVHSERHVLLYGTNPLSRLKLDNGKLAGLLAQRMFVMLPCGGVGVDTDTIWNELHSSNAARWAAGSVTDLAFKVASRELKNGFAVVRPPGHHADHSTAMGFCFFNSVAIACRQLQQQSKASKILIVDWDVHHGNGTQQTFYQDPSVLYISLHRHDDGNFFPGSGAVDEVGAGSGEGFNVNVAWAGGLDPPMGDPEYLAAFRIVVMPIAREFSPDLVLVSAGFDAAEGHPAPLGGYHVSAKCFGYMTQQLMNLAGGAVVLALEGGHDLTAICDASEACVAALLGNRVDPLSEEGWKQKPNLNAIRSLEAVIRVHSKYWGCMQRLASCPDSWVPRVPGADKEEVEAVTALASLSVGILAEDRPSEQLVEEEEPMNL
The experiment in a line: Inhibition of HDAC7 in wild-type CFTR expressing human primary lung cells assessed as forskolin-stimulated Fdelta508 CFTR channel activity at 10 uM after 24 hrs relative to control. The class given is cell-based. As to conditions: in the assay text read “Fdelta508 CFTR homozygous” for “wild-type CFTR expressing”. The procedure, abridged: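 Primary ΔF/ΔF human bronchial epithelial cells on permeable supports receive acute treatment, 10 μM for 24 h. The result is expressed relative to control.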

For assay [2], the target named is Cystic fibrosis transmembrane conductance regulator (Homo sapiens) (UniProt P13569). The assay can be described thus: Inhibition of CFTR transcription assessed as decrease of CFTR protein level at 50 uM by immunoblot method. For orientation: In western blotting, separated proteins are transferred to a membrane and probed.
The nature of assay [3]: In vivo inhibition of HDAC. The class given is organism-based.
Assay [4] concerns the target T1, Histone deacetylase 7 (Homo sapiens). The experiment in a line: Inhibition of HDAC7 in human CFBE41o- cell line assessed as correction of mutant Fdelta508 CFTR trafficking to cell surface as glycoform at 1 uM by Immunoblot analysis. The procedure, abridged:
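CFBE41o- ΔF508 cells in α-MEM/10% FBS/2mM L-glutamine/puromycin are dosed at 1 μM every 24 h, chronically for up to 8 days, against DMSO. Lysates are made in Tris-HCl/NaCl/1% Triton X-100. 15μg protein is run on 8% SDS-PAGE and probed with M3A7 by chemiluminescence. Band B (ER) and band C (post-Golgi) are quantified, and the C/B ratio is calculated.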

The target is the same in assay [5]. The experiment in a line: Inhibition of HDAC7 expressed in hamster BHK cell line assessed as increase in plasma membrane Fdelta508 CFTR protein at 1 uM by immunofluorescence method. The class given is cell-based. In outline: (§1)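 Surface ΔF508extope is labelled with HA.11 antibody under non-permeabilizing conditions.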
Assay [6] shares this target. The experiment in a line: Inhibition of HDAC7 in Fdelta508 CFTR-expressing human CFBE41o- monolayers assessed as increase in short circuit currents at 10 uM. In outline: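 CFBE41o- cells stably expressing ΔF508 CFTR are cultured on permeable supports and mounted for short-circuit current (Isc) measurement.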
Assay [7] has the same target. The experiment in a line: Inhibition of HDAC7 in wild-type CFTR expressing human primary lung cells assessed as induction of short circuit currents at 1 uM for 4, 6, and 8 days relative to control. The class given is cell-based.
Assay [8] has the same target. The assay can be described thus: Inhibition of HDAC7 in human homozygous Fdelta508 primary bronchial epithelial cells assessed as induction of short circuit currents at 1 uM for 4, 6, and 8 days relative to control. The class given is cell-based. As to conditions: Epithelial cell. The procedure, abridged: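 Primary bronchial epithelial cells homozygous for ΔF508 from patients are grown on permeable supports. They are exposed to 1 μM for 4, 6 and 8 days against DMSO controls. ΔIsc is measured in Ussing chambers in μA/cm2, and is also compared with wild-type level.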

The test system of a further assay is BHK. The experiment in a line: Inhibition of HDAC expressed in hamster BHK cell line assessed as increase in plasma membrane Fdelta508 CFTR protein at 5 uM by immunofluorescence method. The class given is cell-based. The procedure, abridged: as §1

Structures are written as SMILES. Calls of active or inactive are those of the source. The rule behind the calls is not given here.

The record followed here is ChEMBL document CHEMBL1255383, “Reduced histone deacetylase 7 activity restores function to misfolded CFTR in cystic fibrosis” (Nat Chem Biol, 2010).

Cystic fibrosis transmembrane conductance regulator (Homo sapiens), sequence (P13569 whole entry, looked up): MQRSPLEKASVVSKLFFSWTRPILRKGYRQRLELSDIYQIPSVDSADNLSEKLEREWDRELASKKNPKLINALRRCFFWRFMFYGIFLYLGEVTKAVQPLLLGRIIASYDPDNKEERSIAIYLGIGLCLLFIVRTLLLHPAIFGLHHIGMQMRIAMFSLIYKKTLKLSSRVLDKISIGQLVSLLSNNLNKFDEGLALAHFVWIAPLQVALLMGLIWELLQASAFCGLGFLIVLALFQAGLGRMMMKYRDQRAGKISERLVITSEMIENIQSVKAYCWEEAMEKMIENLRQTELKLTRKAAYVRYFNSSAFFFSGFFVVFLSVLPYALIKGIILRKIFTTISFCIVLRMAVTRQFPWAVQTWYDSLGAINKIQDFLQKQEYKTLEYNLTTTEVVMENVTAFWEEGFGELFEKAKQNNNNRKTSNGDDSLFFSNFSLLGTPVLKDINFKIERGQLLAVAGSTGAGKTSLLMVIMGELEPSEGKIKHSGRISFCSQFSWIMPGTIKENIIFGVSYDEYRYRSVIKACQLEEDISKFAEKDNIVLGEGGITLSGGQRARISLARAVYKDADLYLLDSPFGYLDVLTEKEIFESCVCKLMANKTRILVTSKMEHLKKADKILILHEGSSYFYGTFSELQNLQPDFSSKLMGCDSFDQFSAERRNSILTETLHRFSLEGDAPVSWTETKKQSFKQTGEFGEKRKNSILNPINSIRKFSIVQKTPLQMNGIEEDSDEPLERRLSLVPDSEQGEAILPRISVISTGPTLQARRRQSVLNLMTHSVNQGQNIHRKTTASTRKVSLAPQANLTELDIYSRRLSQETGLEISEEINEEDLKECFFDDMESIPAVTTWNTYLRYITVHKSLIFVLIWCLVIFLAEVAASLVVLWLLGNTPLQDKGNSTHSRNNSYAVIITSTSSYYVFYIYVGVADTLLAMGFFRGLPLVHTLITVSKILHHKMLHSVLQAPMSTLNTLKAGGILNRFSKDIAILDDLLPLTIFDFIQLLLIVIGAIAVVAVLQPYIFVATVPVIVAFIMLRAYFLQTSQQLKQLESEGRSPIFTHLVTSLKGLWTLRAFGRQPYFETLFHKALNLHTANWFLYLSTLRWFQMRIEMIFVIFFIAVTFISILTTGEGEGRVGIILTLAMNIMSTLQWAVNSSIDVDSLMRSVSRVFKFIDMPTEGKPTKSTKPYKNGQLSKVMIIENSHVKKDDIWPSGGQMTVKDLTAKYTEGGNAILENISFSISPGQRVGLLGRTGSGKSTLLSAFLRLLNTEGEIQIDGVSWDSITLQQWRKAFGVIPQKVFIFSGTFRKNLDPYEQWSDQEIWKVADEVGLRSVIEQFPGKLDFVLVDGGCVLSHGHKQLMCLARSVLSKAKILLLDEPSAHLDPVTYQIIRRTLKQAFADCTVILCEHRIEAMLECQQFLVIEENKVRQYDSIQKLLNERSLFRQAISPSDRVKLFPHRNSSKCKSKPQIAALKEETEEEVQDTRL

As for `O=c1c(-c2ccc(O)cc2)coc2cc(O)cc(O)c12`, the Activity in [1] amounted to 3.7 uA.cm'-2.

For `O=C(CCCCCCC(=O)Nc1ccccc1)NO`, the inhibition entry in assay [2] was “Active”.

As usually defined, the IC50 is the concentration at which inhibition is half-maximal. In turn, `O=C(CCCCCN1C(=O)c2cccc3cccc(c23)C1=O)NO` displayed an IC50 in assay [3] of 1000 nM. The inhibition result in assay [4], in assay [5], in assay [2] and in assay [6] was “Active” each time.

`CC(/C=C/C(=O)NO)=C\[C@@H](C)C(=O)c1ccc(N(C)C)cc1` [TRICHOSTATIN]: the IC50 in assay [3] was 100 nM. In assay [2], the inhibition result was “Active”.

Consider `C=C[C@@]1(C)CC(=O)[C@]2(O)[C@@]3(C)[C@@H](O)CCC(C)(C)[C@@H]3[C@H](O)[C@H](OC(C)=O)[C@@]2(C)O1`, for which the Activity was found to be 23.1 uA.cm'-2 in assay [7], 6.5 uA.cm'-2 in [8] and 3.7 uA.cm'-2 in [1].

Turning to `Nc1ccccc1NC(=O)c1ccc(CNC(=O)OCc2cccnc2)cc1` [ENTINOSTAT], the inhibition result (in the assay on BHK; in assay [2]) was “Active” in each case. The compound also displayed an IC50 in assay [3] of 5000 nM.
